Measured values reported in ChEMBL document CHEMBL1759994, “The discovery and synthesis of potent zwitterionic inhibitors of renin” (Bioorg Med Chem Lett, 2011).

Legend:
Liver [1] = test: Metabolic stability in Sprague-Dawley rat liver S9 fraction assessed as conversion to (1R,2R)-2-((3-(((3R,4S)-N-cyclopropyl-4-(4-(2-(2,6-dichloro-4-methylphenoxy)ethoxy)phenyl)piperidine-3-carboxamido)methyl)-5-(3-methoxypropyl)phenoxy)methyl)cyclopropanecarboxylic acid after 20 mins; format: ADME, subcellular; conditions: s9, 20 min
Summary of the method: (§1)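 Prodrugs were incubated for 20 min in rat or human whole blood, or in rat or human liver S9 fraction (n = 2). The read-out was % conversion to the parent carboxylic acid.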

[2] = AUC (0 to 24 hrs) in Sprague-Dawley rat at 20 mg/kg, po as 0.5% methocel suspension; format: ADME, organism-based; parameters: time < 24 hr, dose 20 mg/kg, route oral; conditions: plasma
Blood [3] = test: Metabolic stability in Sprague-Dawley rat whole blood assessed as conversion to (1R,2R)-2-((3-(((3R,4S)-N-cyclopropyl-4-(4-(2-(2,6-dichloro-4-methylphenoxy)ethoxy)phenyl)piperidine-3-carboxamido)methyl)-5-(3-methoxypropyl)phenoxy)methyl)cyclopropanecarboxylic acid after 20 mins; format: ADME, tissue-based; summary of the method: as §1
Liver [4] = test: Metabolic stability in human liver S9 fraction assessed as conversion to (1R,2R)-2-((3-(((3R,4S)-N-cyclopropyl-4-(4-(2-(2,6-dichloro-4-methylphenoxy)ethoxy)phenyl)piperidine-3-carboxamido)methyl)-5-(3-methoxypropyl)phenoxy)methyl)cyclopropanecarboxylic acid after 20 mins; format: ADME, subcellular; conditions: s9, 20 min; summary of the method: as §1
Blood [5] = test: Metabolic stability in human whole blood assessed as conversion to (1R,2R)-2-((3-(((3R,4S)-N-cyclopropyl-4-(4-(2-(2,6-dichloro-4-methylphenoxy)ethoxy)phenyl)piperidine-3-carboxamido)methyl)-5-(3-methoxypropyl)phenoxy)methyl)cyclopropanecarboxylic acid after 20 mins; format: ADME, tissue-based; summary of the method: as §1
[6] = molecular target: Voltage-gated inwardly rectifying potassium channel KCNH2 (Homo sapiens, UniProt Q12809); test: Binding affinity to human ERG
Renin [7] = molecular target: T1, Renin (Homo sapiens, UniProt P00797); test: Inhibition of human recombinant renin in PBS buffer using tetradecapeptide at pH 7.4
T1 sequence (P00797 whole entry): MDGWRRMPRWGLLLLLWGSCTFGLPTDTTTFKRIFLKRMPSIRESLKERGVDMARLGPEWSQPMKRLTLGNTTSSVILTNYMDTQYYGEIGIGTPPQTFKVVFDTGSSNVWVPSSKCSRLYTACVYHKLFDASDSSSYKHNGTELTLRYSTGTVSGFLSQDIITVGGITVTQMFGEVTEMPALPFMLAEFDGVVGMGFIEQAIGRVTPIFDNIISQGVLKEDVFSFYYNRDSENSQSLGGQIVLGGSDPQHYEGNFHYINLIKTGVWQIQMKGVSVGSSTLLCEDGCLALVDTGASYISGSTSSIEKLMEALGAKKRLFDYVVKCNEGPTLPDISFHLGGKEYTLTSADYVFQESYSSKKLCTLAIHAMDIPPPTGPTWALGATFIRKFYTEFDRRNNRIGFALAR

[8] = AUC (0 to 24 hrs) in Sprague-Dawley rat at 30 mg/kg, po as 0.5% methocel suspension; format: ADME, organism-based; parameters: time < 24 hr, dose 30 mg/kg, route oral; conditions: plasma
Cytochrome P450 3A4 [9] = molecular target: T2, Cytochrome P450 3A4 (Homo sapiens, UniProt P08684); test: Inhibition of human CYP3A4 in human liver microsomes assessed as formation of 6beta-hydroxy-testosterone using testosterone as substrate by high throughput mass spectrometry preincubated for 30 mins in presence of NADPH; format: ADME, Microsome
[10] = Oral bioavailability in Sprague-Dawley rat at 30 mg/kg as 0.5% methocel suspension; format: ADME, organism-based; conditions: in vivo
Cytochrome P450 3A4 [11] = molecular target: T2, Cytochrome P450 3A4; test: Inhibition of human CYP3A4 in human liver microsomes assessed as formation of 6beta-hydroxy-testosterone using testosterone as substrate by high throughput mass spectrometry in absence of NADPH; format: ADME, Microsome
[12] = Clearance in Sprague-Dawley rat at 30 mg/kg, po in 0.5% methocel and 3 to 5 mg/kg, iv in 60% PEG 200; conditions: in vivo
Renin [13] = molecular target: T1, Renin; test: Inhibition of human recombinant renin in human citreated-plasma

T2 sequence (P08684 whole entry): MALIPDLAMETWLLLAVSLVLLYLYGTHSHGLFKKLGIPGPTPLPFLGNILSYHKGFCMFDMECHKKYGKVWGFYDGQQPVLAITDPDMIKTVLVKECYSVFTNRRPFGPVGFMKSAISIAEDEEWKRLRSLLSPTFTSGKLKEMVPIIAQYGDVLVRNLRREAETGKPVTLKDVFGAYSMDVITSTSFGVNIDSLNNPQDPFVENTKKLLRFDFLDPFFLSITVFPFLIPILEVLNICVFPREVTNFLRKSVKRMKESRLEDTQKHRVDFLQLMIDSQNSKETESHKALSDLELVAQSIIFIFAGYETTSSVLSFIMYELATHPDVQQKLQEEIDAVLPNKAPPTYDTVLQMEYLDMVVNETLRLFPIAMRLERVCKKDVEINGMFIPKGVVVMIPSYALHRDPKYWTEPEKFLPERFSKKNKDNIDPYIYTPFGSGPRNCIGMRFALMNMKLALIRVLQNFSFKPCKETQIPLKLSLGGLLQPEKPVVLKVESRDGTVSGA
Sequence of Voltage-gated inwardly rectifying potassium channel KCNH2 (Q12809 whole entry): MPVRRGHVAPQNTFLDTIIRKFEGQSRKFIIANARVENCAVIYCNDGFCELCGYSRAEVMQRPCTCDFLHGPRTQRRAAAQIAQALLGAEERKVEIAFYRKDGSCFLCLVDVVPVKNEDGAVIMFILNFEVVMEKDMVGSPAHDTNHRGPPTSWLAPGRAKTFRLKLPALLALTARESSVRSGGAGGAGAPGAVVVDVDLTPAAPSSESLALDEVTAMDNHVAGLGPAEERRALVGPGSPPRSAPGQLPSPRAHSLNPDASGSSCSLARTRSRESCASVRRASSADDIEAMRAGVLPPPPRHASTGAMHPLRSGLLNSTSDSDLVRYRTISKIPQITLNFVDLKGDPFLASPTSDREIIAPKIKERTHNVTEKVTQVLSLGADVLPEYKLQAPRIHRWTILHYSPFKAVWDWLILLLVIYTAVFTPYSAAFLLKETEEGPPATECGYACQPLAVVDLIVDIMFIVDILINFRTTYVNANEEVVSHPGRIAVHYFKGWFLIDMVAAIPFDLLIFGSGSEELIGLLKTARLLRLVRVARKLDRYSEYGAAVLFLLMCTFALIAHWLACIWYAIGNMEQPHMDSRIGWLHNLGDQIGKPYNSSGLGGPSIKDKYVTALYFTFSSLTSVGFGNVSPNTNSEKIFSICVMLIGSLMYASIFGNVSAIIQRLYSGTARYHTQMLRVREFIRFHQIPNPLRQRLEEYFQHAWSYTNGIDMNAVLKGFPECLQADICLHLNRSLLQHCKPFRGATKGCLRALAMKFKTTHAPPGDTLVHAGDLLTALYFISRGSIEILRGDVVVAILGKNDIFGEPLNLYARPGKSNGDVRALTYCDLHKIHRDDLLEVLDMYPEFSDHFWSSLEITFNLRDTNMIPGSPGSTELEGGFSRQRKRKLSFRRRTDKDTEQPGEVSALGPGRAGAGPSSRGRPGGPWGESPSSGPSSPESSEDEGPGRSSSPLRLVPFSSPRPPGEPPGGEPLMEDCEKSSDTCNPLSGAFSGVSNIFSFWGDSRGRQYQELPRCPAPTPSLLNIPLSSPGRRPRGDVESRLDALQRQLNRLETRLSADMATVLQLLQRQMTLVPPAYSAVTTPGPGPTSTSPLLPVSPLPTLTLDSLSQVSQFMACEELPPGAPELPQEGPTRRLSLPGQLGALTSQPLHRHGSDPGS

Structure (SMILES)	Activity (Liver [1])	AUC(0-t) at 24 h [2]	Activity (Blood [3])	Activity (Liver [4])	Activity (Blood [5])	IC50 (Renin [7])	AUC(0-t) at 24 h [8]	IC50 (Cytochrome P450 3A4 [9])	bioavailability [10]	IC50 (Cytochrome P450 3A4 [11])	clearance [12]	IC50 (Renin [13])	Ki [6]
COCCCc1cc(CN(C(=O)[C@H]2CN(C(=O)OCc3oc(=O)oc3C)CC[C@@H]2c2ccc(OCCOc3c(Cl)cc(C)cc3Cl)cc2)C2CC2)cc(OC[C@H]2C[C@@H]2C(=O)O)c1	98%	0.2 µM·h	93%	99%	11%	–	–	–	–	–	–	–	3700 nM
COCCCc1cc(CN(C(=O)[C@H]2CNCC[C@@H]2c2ccc(OCCOc3c(Cl)cc(C)cc3Cl)cc2)C2CC2)cc(OCC(C)(C)C(=O)O)c1	–	–	–	–	–	0.06 nM	1.1 µM·h	> 50000 nM	9%	> 50000 nM	44 mL/min/kg	29.6 nM	600 nM
COCCCc1cc(CN(C(=O)[C@H]2CNCC[C@@H]2c2ccc(OCCOc3c(Cl)cc(C)cc3Cl)cc2)C2CC2)cc(OCCC(C)(C)C(=O)O)c1	–	–	–	–	–	0.02 nM	2.1 µM·h	> 50000 nM	13%	> 50000 nM	43 mL/min/kg	9 nM	400 nM
COCCCc1cc(CN(C(=O)[C@H]2CNCC[C@@H]2c2ccc(OCCOc3c(Cl)cc(C)cc3Cl)cc2)C2CC2)cc(OCCCC(C)(C)C(=O)O)c1	–	–	–	–	–	0.01 nM	16 µM·h	> 50000 nM	22%	> 50000 nM	9.7 mL/min/kg	6.1 nM	200 nM
CCC(CC)(CCOc1cc(CCCOC)cc(CN(C(=O)[C@H]2CNCC[C@@H]2c2ccc(OCCOc3c(Cl)cc(C)cc3Cl)cc2)C2CC2)c1)C(=O)O	–	–	–	–	–	–	6.1 µM·h	> 50000 nM	26%	> 50000 nM	29 mL/min/kg	–	400 nM
COCCCc1cc(CN(C(=O)[C@H]2CNCC[C@@H]2c2ccc(OCCOc3c(Cl)cc(C)cc3Cl)cc2)C2CC2)cc(OC[C@H]2C[C@@H]2C(=O)NS(C)(=O)=O)c1	–	–	–	–	–	0.01 nM	–	> 50000 nM	0%	> 50000 nM	26 mL/min/kg	2.1 nM	500 nM
COCCCc1cc(CN(C(=O)[C@H]2CNCC[C@@H]2c2ccc(OCCOc3c(Cl)cc(C)cc3Cl)cc2)C2CC2)cc(OCC2(Cc3nn[nH]n3)CC2)c1	–	–	–	–	–	–	–	> 50000 nM	0%	> 50000 nM	46 mL/min/kg	5.3 nM	500 nM

Further lines, with some results ahead:

Activity (Liver [1])	AUC(0-t) at 24 h [2]	Activity (Blood [3])	Activity (Liver [4])	Activity (Blood [5])	IC50 (Renin [7])	AUC(0-t) at 24 h [8]	IC50 (Cytochrome P450 3A4 [9])	bioavailability [10]	IC50 (Cytochrome P450 3A4 [11])	clearance [12]	IC50 (Renin [13])	Structure (SMILES)	Ki [6]
–	–	–	–	–	0.04 nM	0.2 µM·h	> 50000 nM	2%	> 50000 nM	49 mL/min/kg	–	COCCCc1cc(CN(C(=O)[C@H]2CNCC[C@@H]2c2ccc(OCCOc3c(Cl)cc(C)cc3Cl)cc2)C2CC2)cc(OCC2(CC(=O)O)CC2)c1	1000 nM
–	–	–	–	–	0.01 nM	3.3 µM·h	> 50000 nM	15%	> 50000 nM	27 mL/min/kg	12.4 nM	COCCCc1cc(CN(C(=O)[C@H]2CNCC[C@@H]2c2ccc(OCCOc3c(Cl)cc(C)cc3Cl)cc2)C2CC2)cc(OCCC2(C(=O)O)CCCC2)c1	500 nM
–	–	–	–	–	0.06 nM	1.2 µM·h	> 50000 nM	3%	> 50000 nM	23 mL/min/kg	2.1 nM	COCCCc1cc(CN(C(=O)[C@H]2CNCC[C@@H]2c2ccc(OCCOc3c(Cl)cc(C)cc3Cl)cc2)C2CC2)cc(OCC[C@](C)(OC)C(=O)O)c1	2300 nM
